The values below come from ChEMBL document CHEMBL1153879, “Synthesis and pharmacokinetic evaluation of novel N-acyl-cordycepin derivatives with a normal alkyl chain” (Eur J Med Chem, 2009).

Molecules are shown by their SMILES.

Data set [1] has as its system Mus musculus. The data set is described as follows: Tmax in C57BL/6 mouse at 0.5 umol/kg, po assessed as transformed cordycepin levels. The class given is ADME, organism-based. The settings on record: in vivo. A digest of the protocol: (§1)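 Male C57BL/6 mice (20±2 g, 7 weeks old) received a single oral dose in 2% Tween-80 aqueous solution. Blood was extracted with MeOH or EtOAc, depending on the compound, and assayed by HPLC. Parameters were derived from the mean profiles (n=5).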

A short description of data set [2]: Tmax in C57BL/6 mouse at 0.5 umol/kg, po. Type of data set: ADME, organism-based. The settings on record: in vivo. An outline of the steps: as §1
A short description of data set [3]: AUC in C57BL/6 mouse at 0.5 umol/kg, po. The settings on record: plasma. Type of data set: ADME, organism-based. A digest of the protocol: as §1
In data set [4] the test system is Mus musculus. The data set is described as follows: Half life in C57BL/6 mouse at 500 umol/kg, po assessed as transformed cordycepin levels. The settings on record: in vivo.
Data set [5] can be described thus: Half life in C57BL/6 mouse at 0.5 umol/kg, po. Type of data set: ADME, organism-based. The settings on record: in vivo. A digest of the protocol:
as §1

A short description of data set [6]: Cmax in C57BL/6 mouse at 0.5 umol/kg, po. The settings on record: in vivo. The class given is ADME, organism-based. Further details: dose 0.5 umol/kg, route oral. An outline of the steps:
as §1

For data set [7], the system named is Mus musculus. The data set is described as follows: AUC in C57BL/6 mouse at 0.5 umol/kg, po assessed as transformed cordycepin levels. Type of data set: ADME, organism-based, Plasma. The settings on record: in vivo, in the assay text read “500 umol/kg” for “0.5 umol/kg”. A digest of the protocol: as §1
Data set [8] relates to Mus musculus. The data set can be described thus: Cmax in C57BL/6 mouse at 500 umol/kg, po assessed as transformed cordycepin levels. The settings on record: in vivo.
The subject of data set [9] is Mus musculus. The data set can be described thus: Half life in C57BL/6 mouse at 0.5 umol/kg, po assessed as transformed cordycepin levels. The class given is ADME, organism-based. The settings on record: in vivo, in the assay text read “500 umol/kg” for “0.5 umol/kg”. An outline of the steps: as §1

The term Tmax denotes the time at which the peak concentration occurs. In general, AUC refers to the area under the concentration-time curve, a measure of exposure. The half-life is how long it takes for the measured level to halve. Read a high half-life as slow decline. As a reminder, the Cmax is the peak of the concentration-time curve. With `CCCCCCCCCCCC(=O)Nc1ncnc2c1ncn2[C@@H]1O[C@H](CO)C[C@H]1O`, the Tmax in the data set with Mus musculus [1] was 8 h; in [2] it was 6 h. Also, the area under the curve (AUC) in data set [3] is 672 µM·h; in the data set with Mus musculus [7] it was 69.1 µM·h. Also, the t1/2 in the data set with Mus musculus [4] is 10.5 h. The half-life in data set [5] was 8.3 h. Also, the highest concentration (Cmax) in data set [6] was 160 µM; with Mus musculus [8], 15 µM.
In the case of `CCC(=O)Nc1ncnc2c1ncn2[C@@H]1O[C@H](CO)C[C@H]1O`, the time of peak concentration (Tmax) with Mus musculus [1] is 5 h; in data set [2], 3 h. Moreover, the area under the curve (AUC) in data set [3] is 356 µM·h; in the data set with Mus musculus [7], 59.9 µM·h. The t1/2 in the data set on Mus musculus [9] was 7.5 h. In data set [5], this molecule gave a half-life of 4.4 h. In addition, the highest concentration (Cmax) in data set [6] was found to be 120 µM; in the data set with Mus musculus [8] it was 14.1 µM.
Consider `CCCCCCCCCCCCCCCCCC(=O)Nc1ncnc2c1ncn2[C@@H]1O[C@H](CO)C[C@H]1O`, for which the Tmax in the data set on Mus musculus [1] came to 10 h; in [2] it was 8 h. The AUC in [3] worked out at 32.5 µM·h; with Mus musculus [7] it was 3.7 µM·h. In the data set with Mus musculus [9], the t1/2 was 10.8 h. The half-life in data set [5] is 8.6 h. The Cmax worked out at 22.1 µM in data set [6] and 2.2 µM in the data set with Mus musculus [8].
Take `CCCCCCCC(=O)Nc1ncnc2c1ncn2[C@@H]1O[C@H](CO)C[C@H]1O`: the figures for the time to peak (Tmax) (in the data set with Mus musculus [1]; in data set [2]) were 7 h and 5 h, respectively. Moreover, the AUC came out at 1310 µM·h in data set [3] and 83.7 µM·h with Mus musculus [7]. Besides, in the data set on Mus musculus [9], the t1/2 is 9.4 h. Also, in [5], the half-life was 6.8 h. The Cmax is 310 µM in data set [6] and 20.6 µM in the data set on Mus musculus [8].
Consider `Nc1ncnc2c1ncn2[C@@H]1O[C@H](CO)C[C@H]1O` [CORDYCEPIN], for which the Tmax (in the data set with Mus musculus [1]; in [2]) was 1.5 h in each case. Moreover, the AUC (in data set [3]; in the data set on Mus musculus [7]) was 19.2 µM·h each time. The t1/2 with Mus musculus [9] was 2.1 h. Moreover, the half-life in [5] is 2.1 h. Besides, the highest concentration (Cmax) (in data set [6]; in the data set on Mus musculus [8]) was 10.1 µM throughout.
